Env fusion inh: blocks HIV Env-driven cell-cell fusion; HeLa-JRFL Env/CEM21 cell fusion, luciferase; inhibition, % at 12.3 µM; hit rate 1.1% among 360,000; AID 651610;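 active = mean replicate inhibition score of at least 50 and every replicate individually at or above 50; inconclusive = only one of the two criteria met; inactive = mean below 50 and not all replicates reaching 50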;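 also: 0% = plate neutral controls and 100% = maraviroc near 300 nM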
EWS-Fli block: inhibitors of EWS/Fli oncoprotein transcriptional activity; A673 NR0B1-luciferase reporter, viability-normalised; hit rate 0.67% among 350,000; inhibition, % at 12.6 µM; AID 651661;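 active = mean inhibition of at least 50% after viability correction, with every replicate also passing that limit; inconclusive = mean reaches 50% but only one of two replicates passes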;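 also: firefly luciferase signal divided by Alamar Blue viability fluorescence both relative to DMSO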
N-glyco inh: blocks N-linked glycosylation in D54 reporter cells; reporter increase, % at 12.5 µM; hit rate 0.23% among 360,000; D54 ERlucT glycosylation luciferase reporter, 24 h; percent of 100 nM tunicamycin response;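 active = mean luciferase reporter signal, scaled so untreated is 0 and the glycosylation-blocking control 100, at or above a set limit in every replicate; inconclusive = mean reaches the limit but not every replicate does; inactive = mean below the limit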;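 also: luciferase carries N-glycosylation sites so blocking glycosylation raises the light; 0% = median of neutral control wells and 100% = median of 100 nM tunicamycin wells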
FN deposition inh: fibronectin deposition inhibition; AID 743247; hit rate 0.086% among 350,000; inhibition, % at 12.6 µM; AH1F fibroblasts, Alexa488-fibronectin deposition fluorescence, overnight;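 active = mean inhibition across replicates of 30% or more, regardless of how many single replicates reach that level; inconclusive = mean under 30% yet at least half of replicates reach 30%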;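 also: positive control wells lacked labelled fibronectin entirely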
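Material: AH1F fibroblasts assembling fluorescent fibronectin matrix; amount: 10000 AH1F cells/well; medium: DMEM, 2% serum; reagent: Alexa488-fibronectin, 24 nM final in well; dosing: single compound dose, delivered by pin transfer; incubation: 1 h adhesion, overnight exposure; detection: fluorescence after three HBSS washes, excitation 485 nm, emission 525 nm; measure: fibronectin deposition inhibition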
PAX8 reporter: lowers PAX8-driven luciferase in RMG-I cells | RMG-I TPO-luciferase reporter, SteadyGlo, 24 h | AID 652154 | inhibition, % at 12.6 µM | hit rate 1.2% among 360,000;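 active = mean replicate inhibition at least 60% with every replicate also reaching 60%; inconclusive = only one of the two criteria is met; inactive = mean below 60% and not all replicates reaching 60%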;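 also: luciferase light reporting Pax8 driven TPO promoter activity; plate controls were median of neutral control wells for no effect and mitoxantrone controls for full effect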
AF4-AF9 inh: MLL-AF4/AF9 protein interaction inhibition. AlphaScreen, biotin-AF4 peptide binding to FLAG-AF9. hit rate 0.47% among 350,000. P42568. inhibition, % at 10 µM. AID 651704;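 active = every replicate reaching a set inhibition limit, whatever the replicate mean, cut at about 25% in these data; inconclusive = mean inhibition reaches that limit but some replicates miss it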;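 also: 0% = plate neutral control median and 100% = total signal loss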
Target sequence (P42568 whole entry, looked up): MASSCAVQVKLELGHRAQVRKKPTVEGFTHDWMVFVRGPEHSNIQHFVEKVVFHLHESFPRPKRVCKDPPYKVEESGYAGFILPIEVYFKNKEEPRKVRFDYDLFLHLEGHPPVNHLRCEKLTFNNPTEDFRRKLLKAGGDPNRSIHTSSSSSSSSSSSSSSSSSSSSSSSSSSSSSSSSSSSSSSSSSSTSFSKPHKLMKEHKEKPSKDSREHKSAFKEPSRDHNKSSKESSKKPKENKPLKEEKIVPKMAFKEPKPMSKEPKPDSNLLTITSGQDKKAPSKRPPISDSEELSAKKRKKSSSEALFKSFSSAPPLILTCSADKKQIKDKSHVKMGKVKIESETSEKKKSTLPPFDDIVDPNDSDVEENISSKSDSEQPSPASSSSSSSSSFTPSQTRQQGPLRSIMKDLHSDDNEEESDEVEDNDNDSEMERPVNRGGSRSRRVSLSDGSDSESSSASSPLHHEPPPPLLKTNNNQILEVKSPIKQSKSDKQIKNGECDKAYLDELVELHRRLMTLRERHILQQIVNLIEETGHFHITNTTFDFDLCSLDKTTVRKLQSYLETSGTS
Active calls of the source: *; ? = inconclusive; nt = not tested or not shown; ! = a repeat was not active; [ ] = dose if it differs, or a comment. Only some compounds are listed: those with a hit (about 2.5% of all), similar ones and a draw of the others.

SMILES | Env fusion inh | EWS-Fli block | N-glyco inh | FN deposition inh | PAX8 reporter | AF4-AF9 inh
C[C@H](CO)N1C[C@H](C)[C@@H](CN(C)C(=O)Nc2cccc3ccccc23)Oc2c(NS(=O)(=O)c3ccc(Cl)cc3)cccc2C1=O | -42[16.7 µM] | 1 | nt | nt | nt | 2
O=C(C[C@@H]1C[C@H]2c3cc(NC(=O)Nc4ccc(C(F)(F)F)cc4)ccc3O[C@H]2[C@@H](CO)O1)NCc1ccccn1 | 18[16.7 µM] | -3 | nt | 2 | 4 | 5
Nc1ccc2c(c1)Cc1cc(Cl)c(Cl)cc1-2 | 60* | -29 | 2 | nt | -98 | 6
C=CCOC(=O)[C@H]1[C@@H]2C(=O)O[C@@H](c3ccccc3)[C@@H](c3ccccc3)N2[C@@H](c2ccc(OCCOC(=O)[C@@H]3C[C@@H]4C(=O)N[C@@H](CC(C)C)C(=O)N4[C@@H]3c3cccc(OCCO)c3)cc2)[C@]12C(=O)Nc1ccccc12 | 1[16.7 µM] | -2 | nt | nt | 3 | -1
Cc1ccc(S(=O)(=O)N(C)C[C@@H]2Oc3c(NC(=O)C4CCOCC4)cccc3C(=O)N([C@@H](C)CO)C[C@H]2C)cc1 | -23[16.7 µM] | -15 | nt | nt | -10 | 1
CC(=O)Nc1nc2cc3c(cc2s1)OCO3 | -78 | -35 | -2 | 4 | -144 | -9
C[C@@H]1CCCCO[C@H](CN(C)Cc2ccc(Cl)c(Cl)c2)[C@@H](C)CN([C@H](C)CO)C(=O)c2cc(NS(=O)(=O)c3ccccc3)ccc2O1 | 3[16.7 µM] | 0 | nt | nt | -25 | 0
O=C1c2ccccc2C(=O)c2c(Nc3ccc(CCO)cc3)ccc(O)c21 | -52 | 12 | -1 | -1 | 33 | 50*
CCn1ncc(C2=NOC(C(=O)Nc3cccnc3)C2)c1C (stereo not given) | -10 | nt | 0 | 10 | nt | nt
CN(C)CCCNC(=O)C[C@H]1C=C[C@H](NS(=O)(=O)c2ccccc2)[C@H](CO)O1 | -2[16.7 µM] | -3 | nt | nt | -16 | -1
COc1ccc(C)cc1N(CC(=O)Nc1cccc(N(C)S(C)(=O)=O)c1)S(C)(=O)=O | 6 | nt | 4 | 32* | nt | nt
O=C(O)CCCNC(=O)C(c1ccccc1)c1ccccc1 | 8 | 1 | 2 | 3 | 164*! | 3
COc1ccccc1N1CCN(C(=O)c2[nH]c(C(F)(F)F)nc2-c2ccccc2)CC1 | -99 | 72* | 22 | 6 | 37 | -8
CCCNC(=O)N1CC2(C1)CN(C(=O)c1ccncc1)[C@@H](CO)c1[nH]c3cc(OC)ccc3c12 | nt | -2 | nt | nt | nt | -1
CN(C)CC#Cc1cccc(-c2nc(C(=O)NCCCN3CCOCC3)cc3c2[C@H](CCO)N(S(=O)C(C)(C)C)C3)c1 (stereo not given in full) | 2[16.7 µM] | 0 | nt | nt | 2 | nt
Cc1nnc(NC(=O)CSc2nnc(CNC(=O)c3ccccc3F)n2C(C)C)s1 | -7 | -1 | 5 | -2 | 2 | -11
O=C1[C@H]2[C@@H](c3ccc(F)cc3)N3C(=O)N(c4cccc(Cl)c4)C(=O)[C@@]3(Cc3ccc(Cl)cc3)[C@H]2C(=O)N1C1CCCCC1 | 99* | -7 | 2 | -6 | 15 | -7
COc1ccc2c3c([nH]c2c1)[C@H](CO)N(C(=O)C1CCCCC1)CC31CN(C(=O)c2ccncc2)C1 | nt | -3 | nt | nt | nt | 2
COCC(=O)N(C)C[C@H]1Oc2cc(-c3ccncc3)ccc2S(=O)(=O)N([C@H](C)CO)C[C@H]1C | -7[16.7 µM] | -2 | nt | 1 | nt | -6
CN(C)c1ccc(NC(=O)Cn2cc3c(n2)CCCC3)cc1 | -34 | -57 | -2 | 4 | -28 | 31*
CCC(=O)Nc1cc2nn(-c3ccc(C)cc3)nc2cc1C | -58 | 77* | -21 | 0 | -118 | -2
C[C@@H]1CN([C@@H](C)CO)C(=O)c2ccccc2-c2ccccc2CO[C@@H]1CN(C)C(=O)Nc1ccc2c(c1)OCO2 | 59*[16.7 µM] | -52 | nt | -7 | 4 | -3
C[C@@H]1CN([C@@H](C)CO)C(=O)c2cc(NS(=O)(=O)c3ccc(F)cc3)ccc2O[C@H]1CN(C)C(=O)Nc1ccc(C(F)(F)F)cc1 | -4[16.7 µM] | 3 | nt | nt | -2 | -2
CCc1ccc2[nH]c(=O)c(C(c3nnnn3Cc3ccc(OC)cc3)N3CCOCC3)cc2c1 (stereo not given) | 78* | nt | 1 | 0 | nt | nt
COc1ccc2c3c(n(C)c2c1)[C@H](CO)N(C(=O)C1CC1)CC31CN(Cc2ccccc2OC)C1 | nt | -17 | nt | 0 | 22 | 29*
SMILES | Env fusion inh | EWS-Fli block | N-glyco inh | FN deposition inh | PAX8 reporter | AF4-AF9 inh
CN(C)c1ccc(/C=C/c2ccc3ccccc3[n+]2C)cc1 | nt | nt | 2 | -14 | -4 | nt
COc1ccccc1CC(Cc1nc2ccccc2[nH]1)c1nc2ccccc2[nH]1 (stereo not given) | -23 | 7 | 0 | 16 | 18 | 0
COc1ccc(-c2cc3nc(C)n(N)c(=O)c3s2)cc1 | 84* | 90* | -20 | -5 | 86* | -2
Cc1ccc(S(=O)(=O)NCCNC(=O)c2cc(OCC(F)(F)F)ccc2OCC(F)(F)F)cc1 | 96* | nt | 6 | 8 | 22 | nt
COc1ccc(C(C(=O)NC2CCCC2)N(C(=O)c2ccoc2C)c2ccc(C)cc2)cc1 (stereo not given) | 90* | nt | -6 | 0 | nt | nt
COCC#Cc1ccc2c(c1)O[C@H](CN(C)Cc1ccccc1)[C@@H](C)CN([C@H](C)CO)S2(=O)=O | 11[16.7 µM] | 5 | nt | nt | nt | 2
COc1cccc(Cl)c1NC(=O)N1CCc2c([nH]c3ccccc23)C1C(F)(F)F (stereo not given) | 83* | 7 | 9 | -6 | 26 | -1
COc1ccccc1-c1cnc2c(c1)C(=O)N([C@@H](C)CO)C[C@@H](C)[C@H](CN(C)CC1CCOCC1)O2 | nt | -3 | nt | nt | -21 | -2
O=C1C(F)=CC(COC(c2ccccc2)(c2ccccc2)c2ccccc2)OC1n1cc(F)c(=O)[nH]c1=O (stereo not given) | ? | 69* | -21 | 7 | 18 | 1
CC(C)CC#Cc1ccc2c(c1)O[C@H](CN(C)S(=O)(=O)c1ccc(F)cc1)[C@H](C)CN([C@H](C)CO)S2(=O)=O | 45[16.7 µM] | 25 | nt | 5 | 99* | 1
COc1cccc(NC(=O)N(C)C[C@H]2OCc3ccccc3-c3c(n(C)c4ccccc34)C(=O)N([C@@H](C)CO)C[C@@H]2C)c1 | 55*[16.7 µM] | -1 | nt | -22 | 2 | 5
CN(C)c1nc(N)nc(-c2cccnc2)n1 | nt | nt | 2 | nt | nt | nt

Screening results from PubChem BioAssay.
